Assay results: article PMC3419596 (Cell stem cell, 2012)
Entries after “also recorded” stand apart in the source; their conditions may differ. Like-named read-outs stand apart in the source and are kept apart here. Each block holds one molecule with its values, some of them ahead of it.

Tests used:
[1] = test system: T-GFP mESCs; experiment: Mesoderm inhibition assay, T-GFP mESC flow cytometry; type: cell-based, mouse; details: added at day 1 of differentiation
[2] = test system: Myh6-GFP mESC; experiment: mESC cardiogenesis assay, Myh6-GFP reporter; type: cell-based, mouse
[3] = test system: Cripto−/− mESC, Activin A-induced mesoderm; experiment: T gene expression in Cripto−/− mESC, mesoderm induced by Activin A; type: cell-based, mouse
How it was run: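 Mesoderm assay in Cripto−/− mESCs under serum-free conditions. At day 2 of embryoid body formation, cells are given 15 ng/ml Activin A plus test compound. T (Brachyury) mRNA is quantified by RT-qPCR (SYBR Green) on cDNA from total RNA and compared with no-Activin and Activin-alone controls. Data are mean ± SEM of ≥3 biological replicates; Student's t-test.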

[4] = biological target: type II (TGFBR2) TGFβ receptor (Homo sapiens, UniProt P37173); experiment: TGFBR2 kinase activity; type: biochemical
[5] = test system: Activin A signaling; experiment: SBE4-Luc; type: cell-based, human; details: HEK293T, Activin A 15ng/ml
How it was run: (§1)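 HEK293T cells grown in high-glucose DMEM with 1% FBS are co-transfected with SBE4-firefly luciferase and CMV-Renilla luciferase. After 12 h adhesion they are stimulated with Activin A or TGFβ2 (15 ng/ml each), with inhibitor added at the same time. Luminescence is read by dual-luciferase assay. IC50 comes from a log(inhibitor) vs normalized response fit, with toxic doses excluded; Emax is given as % inhibition. Data are mean ± SEM.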

[6] = test system: SMAD2/3 phosphorylation induced by TGFβ2; experiment: p-SMAD2/3 Western blot in HEK293T cells, TGFβ2 stimulation; type: cell-based, human
How it was run: (§2)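 HEK293T cells are treated with test compound and stimulated with Activin A or TGFβ. Cells are washed in cold PBS, lifted with enzyme-free buffer and lysed in ice-cold RIPA with protease and phosphatase inhibitors. Lysates are run on 10% SDS-Tris-glycine gels, blotted to PVDF and blocked and probed in 5% skim milk/TBST; detection by ECL or infrared imaging. p-SMAD2/3 is normalized to GAPD and total SMAD2/3 and reported as % inhibition.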

[7] = biological target: TGFBR2 (Homo sapiens, UniProt P37173); experiment: TGFBR2 protein levels by Western blot; type: cell-based; details: HEK293T, DLD1 and A549 cells, 5μM
[8] = test system: TGFBR2; experiment: TGFBR2 protein levels by Western blot; type: cell-based, human; details: overexpressed in HEK293T, 24h, 5μM
[9] = biological target: type I (TGFBR1) TGFβ receptor (Homo sapiens, UniProt P36897); experiment: TGFBR1 kinase activity; type: biochemical
[10] = test system: HEK293T cells; experiment: Toxicity control for inhibitory activity; type: cell-based, human
How it was run: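 Toxicity in the reporter assays is judged from Renilla luciferase levels, Alamar Blue viability or microscopy. Doses judged toxic are removed before IC50/EC50 curve fitting.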

[11] = test system: TGFBR1; experiment: TGFBR1 protein levels by Western blot, overexpressed in HEK293T; type: cell-based, human; details: 24h, 5μM
[12] = test system: TGFβ2 signaling (Lefty1 target gene); experiment: Lefty1 mRNA in Cripto−/− mESC, TGFβ2-induced; type: cell-based, mouse; details: Cripto−/− mESCs
How it was run: (§3)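 Cripto−/− mESCs are moved to serum-free conditions. At day 2 of embryoid body formation they receive 15 ng/ml Activin A or 15 ng/ml TGFβ2 together with test compound. Lefty1 mRNA is measured by RT-qPCR (SYBR Green) on cDNA from total RNA. The TGFβ2 arm is also run as a time course, with a serum-free-medium-alone control. Data are mean ± SEM of ≥3 biological replicates; Student's t-test.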

[13] = test system: Wnt signaling; experiment: Wnt signaling inhibition; type: cell-based
[14] = test system: SMAD2/3 phosphorylation induced by Activin A; experiment: p-SMAD2/3 Western blot in HEK293T cells, Activin A stimulation; type: cell-based, human
How it was run: as §2

[15] = test system: Activin A signaling (Lefty1 target gene); experiment: Lefty1 mRNA in Cripto−/− mESC, Activin A-induced; type: cell-based, mouse; details: 5μM, Cripto−/− mESCs
How it was run: as §3

[16] = test system: Cripto−/− mESC, TGFβ2-induced mesoderm; experiment: T gene expression in Cripto−/− mESC, mesoderm induced by TGFβ2; type: cell-based, mouse
How it was run: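 Cripto−/− mESC were moved to serum-free conditions as embryoid bodies. At day 2 of EB formation they received 15 ng/ml TGFβ2 together with test compound. T expression was measured by RT-qPCR. Comparisons were made against a no-TGFβ2 control and against TGFβ2 alone. Mean ± SEM of ≥3 biological replicates; Student's t-test.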

[17] = test system: mESC; experiment: RT-qPCR of germ layer and lineage markers in mESC; type: cell-based, mouse
[18] = test system: H9 hESC; experiment: hESC; type: cell-based, human
[19] = test system: TGFBR2; experiment: TGFBR2 internalization; type: cell-based; details: HA-TGFBR2-mCherry, presence of TGFβ2 ligand
[20] = test system: other tyrosine kinase receptors; experiment: Levels of other tyrosine kinase receptors; type: cell-based
[21] = test system: calcium channel; experiment: Calcium inhibition as mechanism of ITD-1 activities
[22] = test system: BMP signaling; experiment: BMP signaling inhibition; type: cell-based
[23] = test system: HA-TGFBR2-mCherry; experiment: Flow cytometry receptor degradation assay with HA-TGFBR2-mCherry in HEK293T; type: cell-based, human
[24] = test system: TGFβ2 signaling; experiment: SBE4-Luc; type: cell-based, human; details: for IC50: read-out: IC50 TGFβ2 signaling inhibition (SBE4-Luc)
How it was run: as §1

[25] = added day 3-5 of differentiation
[26] = given at day 1 of differentiation

type II (TGFBR2) TGFβ receptor, sequence (P37173 23-567, species assumed): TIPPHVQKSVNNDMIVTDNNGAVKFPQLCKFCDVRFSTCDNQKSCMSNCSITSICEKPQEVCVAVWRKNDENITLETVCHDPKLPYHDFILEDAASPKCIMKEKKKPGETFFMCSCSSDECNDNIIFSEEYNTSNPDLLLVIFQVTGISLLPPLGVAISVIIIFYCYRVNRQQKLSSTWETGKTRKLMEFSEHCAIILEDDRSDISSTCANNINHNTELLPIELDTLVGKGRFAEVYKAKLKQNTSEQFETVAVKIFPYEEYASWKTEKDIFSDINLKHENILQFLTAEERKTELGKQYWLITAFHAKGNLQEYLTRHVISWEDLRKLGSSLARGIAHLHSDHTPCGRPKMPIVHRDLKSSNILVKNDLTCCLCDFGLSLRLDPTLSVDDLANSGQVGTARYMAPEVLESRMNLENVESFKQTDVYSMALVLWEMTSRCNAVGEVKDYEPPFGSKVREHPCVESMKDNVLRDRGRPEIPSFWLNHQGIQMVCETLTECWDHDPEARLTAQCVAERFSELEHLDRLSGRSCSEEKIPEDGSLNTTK
TGFBR2 (Homo sapiens, UniProt P37173), sequence (P37173 23-567): as the sequence (P37173 23-567, species assumed) above
type I (TGFBR1) TGFβ receptor, sequence (P36897 34-503, species assumed): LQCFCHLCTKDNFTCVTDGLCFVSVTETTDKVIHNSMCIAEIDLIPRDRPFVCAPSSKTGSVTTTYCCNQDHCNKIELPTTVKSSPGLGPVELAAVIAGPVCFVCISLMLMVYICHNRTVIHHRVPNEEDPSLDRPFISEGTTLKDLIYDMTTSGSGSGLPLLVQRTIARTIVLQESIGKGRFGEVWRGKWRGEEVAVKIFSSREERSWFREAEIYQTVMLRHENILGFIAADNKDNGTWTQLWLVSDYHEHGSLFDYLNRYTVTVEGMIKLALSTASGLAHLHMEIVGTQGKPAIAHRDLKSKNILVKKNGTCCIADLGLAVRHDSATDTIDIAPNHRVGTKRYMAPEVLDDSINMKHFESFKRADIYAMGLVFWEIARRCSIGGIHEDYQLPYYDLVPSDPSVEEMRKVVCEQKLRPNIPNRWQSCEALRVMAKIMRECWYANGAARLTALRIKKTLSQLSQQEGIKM

Molecule: c1cc(-c2cnn3cc(-c4ccc(OCCN5CCCCC5)cc4)cnc23)ccn1 [Dorsomorphin]
mesoderm induction (T-GFP+ cells) [1]: did not affect mesoderm

Molecule: CCOC(=O)C1=C(C)NC2=C(C(=O)CC(C)(C)C2)C1c1ccc(-c2ccccc2)cc1 (stereo not drawn) [ITD-1(+)]
cardiogenesis (Myh6-GFP) [2, 25]: drove cardiomyogenesis

TGFBR2 kinase activity [4]: did not block the kinase activity | endogenous TGFBR2 levels [7]: decreased endogenous TGFBR2 levels | TGFBR1 kinase activity [9]: did not block the kinase activity | Emax, maximal depletion of HA-TGFBR2 ([23]; cell surface receptor): ~ 80% | time needed to reduce TGFBR2 levels ([23]; time course, flow cytometry): At least 6 h | time of maximum reduction of TGFBR2 levels ([23]; time course, flow cytometry): ≤ 24 h | Emax, maximal depletion of TGFBR2-mCherry ([23]; total receptor): ~ 50% | IC50 ([24]; HEK293T, TGFβ2 15ng/ml): 0.85 µM
Molecule: CCOC(=O)C1=C(C)NC2=C(C(=O)CC(C)(C)C2)C1c1ccc(-c2ccccc2)cc1 (stereo not drawn) [ITD-1]
mesoderm induced by Activin A (T gene expression) [3]: not by Activin A | Activin A signal inhibition (SBE4-Luc) [5]: weak and partial inhibitor | phosphorylation of SMAD2/3 induced by TGFβ2 [6]: potently blocked phosphorylation | TGFBR2 protein levels [8]: strongly downregulated TGFBR2 protein levels | cardiogenesis (Myh6-GFP) ([2]; added day 1-3 of differentiation, before mesoderm induction): completely abolished cardiogenesis | cardiogenesis (Myh6-GFP) [2, 25]: drove cardiomyogenesis; also recorded: optimally promoted cardiogenesis and beating cell clusters | toxicity as cause of inhibitory activity [10]: Toxicity was not responsible | TGFBR1 protein levels [11]: did not affect TGFBR1 | induction of Lefty1 in response to TGFβ2 ([12]; 5μM): effectively blocked induction | additional time needed to inhibit Lefty1 expression compared to SB-431542 ([12]; TGFβ2 treatment): ~ 3 h | Wnt signaling inhibition [13]: did not inhibit Wnt signaling; also recorded: not inhibited | phosphorylation of SMAD2/3 in response to Activin A [14]: only minimally | induction of Lefty1 in response to Activin A [15]: not to Activin A | mesoderm induced by TGFβ (T gene expression) [16]: selectively blocked mesoderm induced by TGFβ | mesoderm induction (T-GFP+ cells) [1]: diminished the number of mesoderm cells | germ layer markers at day 5 (RT-qPCR) [17, 26]: induced ectoderm at the expense of mesoderm | lineage markers at day 10 (RT-qPCR) [17, 26]: markers for mesoderm tissues such as heart, endothelium, smooth muscle and blood were all downregulated, while neural markers were upregulated | marker expression at day 5 (RT-qPCR) ([17]; mESC treated day 3-5): only the cardiac progenitor specific markers Kdr and Mesp1 were increased | marker expression at day 10 (RT-qPCR) ([17]; mESC treated day 3-5): only cardiac-specific markers were increased | enhancement of TNNT2+ cardiomyocyte yield ([18]; added day 1-5, analysed day 6): ~ 30% | resulting cardiomyocytes (TNNT2+) ([18]; added day 1-5, analysed day 6): ~ 60% | immediate internalization of TGFBR2 [19]: did not block immediate internalization of TGFBR2 | effect on other tyrosine kinase receptors [20]: did not affect other tyrosine kinase receptors | role of calcium inhibition in ITD-1 activities [21]: no evidence was found for a role through calcium inhibition | BMP signaling inhibition [22]: not inhibited | efficacy of TGFβ2 signaling inhibition (Emax, % inhibition) ([24]; HEK293T, SBE4-Luc): 92%

Molecule: c1ccc(-c2[nH]ncc2-c2ccnc3ccccc23)nc1 [LY-364947, reference compound]
cardiogenesis (Myh6-GFP) [2, 25]: drove cardiomyogenesis | mesoderm induction (T-GFP+ cells) [1]: diminished the number of mesoderm cells

IC50 ([24]; Homo sapiens, HEK-293T): 0.07 µM
Molecule: NC(=O)c1ccc(-c2nc(-c3ccc4c(c3)OCO4)c(-c3ccccn3)[nH]2)cc1 [SB-431542, reference compound]
cardiogenesis (Myh6-GFP) [2, 25]: drove cardiomyogenesis | mesoderm induction (T-GFP+ cells) [1]: diminished the number of mesoderm cells | cardiogenesis in hESC ([18]; mesoderm patterning stage, data not shown): completely blocked cardiogenesis | immediate internalization of TGFBR2 [19]: abolished internalization

Molecule: IWP
mesoderm induction (T-GFP+ cells) [1]: diminished the number of mesoderm cells

B1: TGFβ2: TGFβ family member ligand added to ESC cultures (protein, UniProt P61812 303-414, looked up)
Transforming growth factor …: ALDAAYCFRNVQDNCCLRPLYIDFKRDLGWKWIHEPKGYNANFCAGACPYLWSSDTQHSRVLSLYNTINPEASASPCCVSQDLEPLTILYYIGKTPKIEQLSNMIVKSCKCS
cardiogenesis (Myh6-GFP) [2, 25]: inhibited cardiogenesis
